In ChEMBL document CHEMBL2146410, “Novel N-Substituted Benzimidazolones as Potent, Selective, CNS-Penetrant, and Orally Active M1 mAChR Agonists” (ACS Med Chem Lett, 2010):
Calls of active or inactive are those of the source. The calls are words filed in the database; no cut-off is given here.

Key:
D(2) dopamine receptor = D(2) dopamine receptor (Homo sapiens, UniProt P14416); test: Binding affinity to dopamine D2 receptor
[1] = target: Voltage-gated inwardly rectifying potassium channel KCNH2 (Homo sapiens, UniProt Q12809); test: Binding affinity to human ERG
Sequence of Voltage-gated inwardly rectifying potassium channel KCNH2 (Q12809 whole entry): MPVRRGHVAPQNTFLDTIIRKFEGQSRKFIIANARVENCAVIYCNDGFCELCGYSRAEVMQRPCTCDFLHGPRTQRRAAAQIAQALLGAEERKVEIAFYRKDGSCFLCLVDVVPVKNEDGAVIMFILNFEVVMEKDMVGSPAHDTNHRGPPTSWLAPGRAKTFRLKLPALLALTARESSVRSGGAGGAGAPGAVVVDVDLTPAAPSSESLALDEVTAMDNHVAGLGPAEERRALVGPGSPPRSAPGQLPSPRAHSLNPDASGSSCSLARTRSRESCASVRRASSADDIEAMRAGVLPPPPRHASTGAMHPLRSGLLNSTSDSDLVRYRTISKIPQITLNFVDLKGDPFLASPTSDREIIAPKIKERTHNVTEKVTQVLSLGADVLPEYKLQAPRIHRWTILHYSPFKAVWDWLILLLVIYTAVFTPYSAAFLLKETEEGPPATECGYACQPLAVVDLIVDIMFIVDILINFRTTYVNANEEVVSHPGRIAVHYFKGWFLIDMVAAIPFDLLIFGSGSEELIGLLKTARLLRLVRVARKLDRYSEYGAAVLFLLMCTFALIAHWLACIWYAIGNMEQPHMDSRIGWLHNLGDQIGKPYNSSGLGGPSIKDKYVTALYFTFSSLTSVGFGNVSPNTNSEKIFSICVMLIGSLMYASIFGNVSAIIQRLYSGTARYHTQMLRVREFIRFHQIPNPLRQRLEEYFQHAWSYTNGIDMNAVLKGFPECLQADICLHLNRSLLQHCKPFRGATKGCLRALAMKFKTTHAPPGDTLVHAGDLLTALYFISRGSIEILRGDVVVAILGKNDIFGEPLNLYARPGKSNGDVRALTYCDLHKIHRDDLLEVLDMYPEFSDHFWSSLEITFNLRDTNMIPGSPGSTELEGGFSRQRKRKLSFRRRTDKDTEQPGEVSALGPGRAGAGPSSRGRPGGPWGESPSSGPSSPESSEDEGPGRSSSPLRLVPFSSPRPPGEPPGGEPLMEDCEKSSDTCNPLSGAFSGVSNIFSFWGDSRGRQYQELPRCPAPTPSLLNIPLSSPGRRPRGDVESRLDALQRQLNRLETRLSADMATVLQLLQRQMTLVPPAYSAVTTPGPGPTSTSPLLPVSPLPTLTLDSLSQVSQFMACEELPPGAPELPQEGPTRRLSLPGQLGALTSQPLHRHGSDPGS

[2] = target: T1, Muscarinic acetylcholine receptor M1 (Homo sapiens, UniProt P11229); test: Agonist activity at human muscarinic M1 receptor expressed in CHO cells assessed as intracellular calcium mobilization after 10 to 15 mins by FLIPR assay; type: functional, cell-based
T1 sequence (P11229 whole entry): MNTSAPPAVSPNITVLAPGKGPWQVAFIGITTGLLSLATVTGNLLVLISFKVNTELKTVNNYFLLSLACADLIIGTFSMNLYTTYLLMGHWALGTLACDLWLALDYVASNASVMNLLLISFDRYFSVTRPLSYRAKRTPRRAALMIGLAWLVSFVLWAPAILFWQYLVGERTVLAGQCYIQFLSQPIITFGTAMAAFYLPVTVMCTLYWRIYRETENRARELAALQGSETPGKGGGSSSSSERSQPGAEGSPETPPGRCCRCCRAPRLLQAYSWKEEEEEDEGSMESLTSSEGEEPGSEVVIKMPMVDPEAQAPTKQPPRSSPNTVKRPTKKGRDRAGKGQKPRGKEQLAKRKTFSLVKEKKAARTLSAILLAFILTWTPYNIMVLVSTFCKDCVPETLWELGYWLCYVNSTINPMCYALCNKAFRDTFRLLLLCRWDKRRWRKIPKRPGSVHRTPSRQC
Procedure, shortened: (§1)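 Human M1 mAChR stably expressed in CHO cells; agonist-induced intracellular Ca2+ mobilization read by fluorometric imaging plate reader (FLIPR).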

[3] = target: T2, 5-hydroxytryptamine receptor 1A (Homo sapiens, UniProt P08908); test: Activity at 5HT1A receptor
T2 sequence (P08908 whole entry): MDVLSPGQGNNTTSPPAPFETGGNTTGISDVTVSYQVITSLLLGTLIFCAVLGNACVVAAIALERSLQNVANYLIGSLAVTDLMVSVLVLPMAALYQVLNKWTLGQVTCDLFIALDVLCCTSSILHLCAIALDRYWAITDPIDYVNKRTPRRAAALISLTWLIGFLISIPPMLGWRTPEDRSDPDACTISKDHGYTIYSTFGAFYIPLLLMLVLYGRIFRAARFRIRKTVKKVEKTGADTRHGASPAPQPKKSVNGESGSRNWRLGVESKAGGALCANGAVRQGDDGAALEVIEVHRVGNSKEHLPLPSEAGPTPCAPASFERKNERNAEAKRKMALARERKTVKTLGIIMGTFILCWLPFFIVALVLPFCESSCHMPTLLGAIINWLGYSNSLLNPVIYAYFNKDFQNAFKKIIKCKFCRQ

[4] = target: T3, Muscarinic acetylcholine receptor M2 (Homo sapiens, UniProt P08172); test: Agonist activity at human muscarinic M2 receptor expressed in CHO cells coexpressing Galpha16 subunit assessed as intracellular calcium mobilization after 10 to 15 mins by FLIPR assay; type: functional, cell-based
T3 sequence (P08172 whole entry): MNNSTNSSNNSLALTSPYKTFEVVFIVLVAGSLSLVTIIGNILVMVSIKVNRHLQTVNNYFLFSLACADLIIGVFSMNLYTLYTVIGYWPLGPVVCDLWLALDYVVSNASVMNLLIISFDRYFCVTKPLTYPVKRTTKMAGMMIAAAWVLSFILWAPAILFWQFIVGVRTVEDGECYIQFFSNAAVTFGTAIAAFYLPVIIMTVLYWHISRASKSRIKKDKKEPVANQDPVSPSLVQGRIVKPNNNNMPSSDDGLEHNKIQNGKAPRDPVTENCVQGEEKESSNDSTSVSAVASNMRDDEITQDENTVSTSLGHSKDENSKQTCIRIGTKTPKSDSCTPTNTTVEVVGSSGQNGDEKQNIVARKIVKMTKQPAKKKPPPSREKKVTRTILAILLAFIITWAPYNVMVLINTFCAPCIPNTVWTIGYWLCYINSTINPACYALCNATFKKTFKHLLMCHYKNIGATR

[5] = target: T4, Muscarinic acetylcholine receptor M1 (Homo sapiens) (UniProt P11229); test: Intrinsic activity at human muscarinic M1 receptor expressed in CHO cells assessed as intracellular calcium mobilization after 10 to 15 mins by FLIPR assay; type: functional, cell-based; procedure, shortened: as §1
T4 sequence (whole entry): T1 sequence (P11229 whole entry)

[6] = target: T5, Muscarinic acetylcholine receptor M3 (Homo sapiens, UniProt P20309); test: Agonist activity at human muscarinic M3 receptor expressed in CHO cells assessed as intracellular calcium mobilization after 10 to 15 mins by FLIPR assay; type: functional, cell-based
Target sequence in this assay (P20309 whole entry): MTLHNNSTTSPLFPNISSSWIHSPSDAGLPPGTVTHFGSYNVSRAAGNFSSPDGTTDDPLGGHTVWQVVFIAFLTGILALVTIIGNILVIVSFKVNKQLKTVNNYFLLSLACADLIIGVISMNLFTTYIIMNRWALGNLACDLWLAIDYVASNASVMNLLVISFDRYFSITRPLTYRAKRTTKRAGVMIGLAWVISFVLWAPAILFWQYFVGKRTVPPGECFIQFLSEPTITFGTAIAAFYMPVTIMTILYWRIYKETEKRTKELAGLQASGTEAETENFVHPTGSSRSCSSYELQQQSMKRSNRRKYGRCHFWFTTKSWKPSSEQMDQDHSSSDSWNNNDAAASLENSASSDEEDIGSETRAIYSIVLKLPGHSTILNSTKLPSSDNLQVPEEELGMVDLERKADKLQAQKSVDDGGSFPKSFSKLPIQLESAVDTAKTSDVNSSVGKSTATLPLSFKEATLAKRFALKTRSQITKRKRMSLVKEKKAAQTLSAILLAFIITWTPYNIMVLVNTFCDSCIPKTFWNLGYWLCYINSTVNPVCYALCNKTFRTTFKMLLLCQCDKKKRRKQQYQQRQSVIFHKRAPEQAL

D(3) dopamine receptor = D(3) dopamine receptor (Homo sapiens, UniProt P35462); test: Binding affinity to dopamine D3 receptor
Sequence of D(3) dopamine receptor (P35462 whole entry): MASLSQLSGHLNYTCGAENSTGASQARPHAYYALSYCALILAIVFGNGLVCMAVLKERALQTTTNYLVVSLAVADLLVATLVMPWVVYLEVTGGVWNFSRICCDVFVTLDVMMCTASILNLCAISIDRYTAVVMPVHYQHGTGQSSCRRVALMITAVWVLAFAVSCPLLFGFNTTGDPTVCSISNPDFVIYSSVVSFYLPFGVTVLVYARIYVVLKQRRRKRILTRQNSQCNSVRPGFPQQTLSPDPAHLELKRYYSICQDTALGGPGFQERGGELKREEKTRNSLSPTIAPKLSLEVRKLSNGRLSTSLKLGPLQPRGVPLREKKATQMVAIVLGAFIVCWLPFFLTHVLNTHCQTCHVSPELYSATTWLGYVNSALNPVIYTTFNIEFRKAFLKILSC

[7] = target: T6, Muscarinic acetylcholine receptor M4 (Homo sapiens, UniProt P08173); test: Agonist activity at human muscarinic M4 receptor expressed in CHO cells coexpressing Galpha16 subunit assessed as intracellular calcium mobilization after 10 to 15 mins by FLIPR assay; type: functional, cell-based
T6 sequence (P08173 whole entry): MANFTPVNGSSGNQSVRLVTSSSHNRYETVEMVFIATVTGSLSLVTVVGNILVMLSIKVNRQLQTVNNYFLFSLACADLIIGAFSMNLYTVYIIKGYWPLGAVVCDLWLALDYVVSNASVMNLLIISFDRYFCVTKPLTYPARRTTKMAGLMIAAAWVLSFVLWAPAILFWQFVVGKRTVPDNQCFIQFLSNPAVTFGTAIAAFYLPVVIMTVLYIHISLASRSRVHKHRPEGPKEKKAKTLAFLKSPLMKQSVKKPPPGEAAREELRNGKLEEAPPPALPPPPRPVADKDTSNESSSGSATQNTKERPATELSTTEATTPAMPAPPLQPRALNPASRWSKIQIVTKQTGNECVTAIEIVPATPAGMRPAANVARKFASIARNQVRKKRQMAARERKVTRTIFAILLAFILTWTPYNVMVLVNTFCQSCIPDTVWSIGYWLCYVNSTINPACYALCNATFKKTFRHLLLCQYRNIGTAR

[8] = target: 5-hydroxytryptamine receptor 2A (Homo sapiens, UniProt P28223); test: Binding affinity to 5HT2A receptor
Sequence of 5-hydroxytryptamine receptor 2A (P28223 whole entry): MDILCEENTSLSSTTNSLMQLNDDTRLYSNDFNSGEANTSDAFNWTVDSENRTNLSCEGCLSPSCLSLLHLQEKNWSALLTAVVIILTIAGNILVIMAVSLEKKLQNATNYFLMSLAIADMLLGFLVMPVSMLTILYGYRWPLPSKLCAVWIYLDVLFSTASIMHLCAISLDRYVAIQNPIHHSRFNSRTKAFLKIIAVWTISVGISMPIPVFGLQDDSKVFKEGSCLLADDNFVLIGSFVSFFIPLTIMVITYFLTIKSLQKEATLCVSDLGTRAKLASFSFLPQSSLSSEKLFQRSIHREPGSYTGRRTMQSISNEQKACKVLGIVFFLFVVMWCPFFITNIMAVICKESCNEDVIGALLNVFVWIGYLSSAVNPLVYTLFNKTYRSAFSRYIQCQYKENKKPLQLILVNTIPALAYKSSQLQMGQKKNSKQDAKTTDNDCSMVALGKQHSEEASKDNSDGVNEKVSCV

Rattus norvegicus [9] = test: Increase in neuronal firing rate in Sprague-Dawley rat hippocampal CA1 region at 1 mg/kg, iv; type: functional
Procedure, shortened: (§2)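 Rat hippocampal CA1 neuronal cell firing rate recorded after iv dosing at 0.3 or 1 mg/kg. Where used, scopolamine was given at 3 mg/kg ip […] before the iv dose. Statistics by repeated measures ANOVA.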

[10] = Ratio of drug level in brain to blood in rat at 3 mg/kg, po; type: ADME, organism-based; parameters: dose 3 mg/kg, route oral
Rattus norvegicus [11] = test: Antidementia activity against scopolamine-induced amnesia in Wistar rat assessed as improvement in recall latency to transfer from bright to dark compartment administered orally 2 hrs before scopolamine challenge measured after 24 hrs post training by passive avoidance test; type: functional, organism-based
Procedure, shortened: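 Rat passive avoidance task with scopolamine (0.8 mg/kg) given to induce amnesia. Test agent dosed orally at 1, 3 and 10 mg/kg. Groups compared with vehicle-treated controls and with scopolamine alone.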

[12] = target: T7, Muscarinic acetylcholine receptor M4 (Homo sapiens) (UniProt P08173); test: Intrinsic activity at human muscarinic M4 receptor expressed in CHO cells coexpressing Galpha16 subunit assessed as intracellular calcium mobilization after 10 to 15 mins by FLIPR assay; type: functional, cell-based
T7 sequence (whole entry): T6 sequence (P08173 whole entry)

[13] = target: T5, Muscarinic acetylcholine receptor M3; test: Intrinsic activity at human muscarinic M3 receptor expressed in CHO cells assessed as intracellular calcium mobilization after 10 to 15 mins by FLIPR assay; type: functional, cell-based
Target sequence in this assay (P20309 whole entry, looked up): as the sequence (P20309 whole entry) above

Rattus norvegicus [14] = test: Increase in neuronal firing rate in Sprague-Dawley rat hippocampal CA1 region at 1 mg/kg, iv pretreated with 3 mg/kg, ip mAChR antagonist scopolamine for 10 mins; type: functional, organism-based
Rattus norvegicus [15] = test: Increase in neuronal firing rate in Sprague-Dawley rat hippocampal CA1 region at 0.3 mg/kg, iv; type: functional, organism-based; parameters: dose 0.3 mg/kg; procedure, shortened: as §2
[16] = target: T8, Muscarinic acetylcholine receptor M2 (Homo sapiens) (UniProt P08172); test: Intrinsic activity at human muscarinic M2 receptor expressed in CHO cells coexpressing Galpha16 subunit assessed as intracellular calcium mobilization after 10 to 15 mins by FLIPR assay; type: functional, cell-based
T8 sequence (whole entry): T3 sequence (P08172 whole entry)

[17] = Half life in rat at 3 mg/kg, po; type: ADME, organism-based; parameters: dose 3 mg/kg, route oral; conditions: in vivo
[18] = Half life in rat at 1 mg/kg, iv; type: ADME, organism-based; parameters: dose 1 mg/kg, route intravenous; conditions: in vivo
Liver microsomes = test: Intrinsic clearance in human liver microsomes; type: ADME, Microsome
[19] = Blood clearance in rat at 1 mg/kg, iv; type: ADME, organism-based; parameters: dose 1 mg/kg, route intravenous
[20] = target: T9, Muscarinic acetylcholine receptor M5 (Homo sapiens, UniProt P08912); test: Agonist activity at human muscarinic M5 receptor expressed in CHO cells assessed as intracellular calcium mobilization after 10 to 15 mins by FLIPR assay; type: functional, cell-based
T9 sequence (P08912 whole entry): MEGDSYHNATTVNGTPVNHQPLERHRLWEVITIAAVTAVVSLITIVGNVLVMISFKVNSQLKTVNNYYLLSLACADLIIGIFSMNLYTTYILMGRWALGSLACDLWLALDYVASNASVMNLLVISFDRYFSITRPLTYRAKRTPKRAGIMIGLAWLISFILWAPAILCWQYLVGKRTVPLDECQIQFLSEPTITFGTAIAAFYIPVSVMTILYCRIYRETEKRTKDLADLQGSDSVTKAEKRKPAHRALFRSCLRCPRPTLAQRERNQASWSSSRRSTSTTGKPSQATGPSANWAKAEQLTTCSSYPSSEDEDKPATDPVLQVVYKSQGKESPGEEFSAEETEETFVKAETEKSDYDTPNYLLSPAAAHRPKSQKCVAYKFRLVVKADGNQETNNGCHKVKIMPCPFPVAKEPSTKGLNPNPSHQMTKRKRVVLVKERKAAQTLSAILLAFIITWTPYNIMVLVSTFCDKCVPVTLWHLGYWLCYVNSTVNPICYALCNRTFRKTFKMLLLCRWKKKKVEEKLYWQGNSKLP

Sequence of D(2) dopamine receptor (P14416 whole entry): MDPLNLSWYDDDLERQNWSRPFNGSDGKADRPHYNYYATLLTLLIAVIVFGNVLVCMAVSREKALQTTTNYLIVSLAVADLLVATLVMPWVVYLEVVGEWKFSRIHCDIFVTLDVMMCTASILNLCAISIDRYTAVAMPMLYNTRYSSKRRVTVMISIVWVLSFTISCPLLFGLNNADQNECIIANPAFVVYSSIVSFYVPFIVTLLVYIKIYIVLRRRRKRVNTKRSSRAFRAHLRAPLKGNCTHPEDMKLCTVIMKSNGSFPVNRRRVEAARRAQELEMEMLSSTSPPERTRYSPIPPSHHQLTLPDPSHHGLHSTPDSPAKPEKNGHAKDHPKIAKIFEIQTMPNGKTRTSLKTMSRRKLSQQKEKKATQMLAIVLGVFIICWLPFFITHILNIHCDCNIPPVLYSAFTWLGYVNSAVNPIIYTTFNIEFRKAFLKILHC

Compound	IC50 [1]	EC50 [2]	EC50 [4]	Intrinsic activity [5]	EC50 [6]	EC50 [7]	Kp [10]	Intrinsic activity [12]	Intrinsic activity [13]	Intrinsic activity [16]	other results
O=c1[nH]c2ccccc2n1C1CCN(CCCOc2ccc(F)cc2)CC1	79.4 nM	398 nM	> 25100 nM	86%	> 25100 nM	> 25100 nM	–	–	–	–	Ki (D(2) dopamine receptor): 0.501 nM; EC50 [3]: 50.1 nM; Ki (D(3) dopamine receptor): 1.26 nM; Ki [8]: 3.16 nM
Cc1cc2c(cc1F)[nH]c(=O)n2C1CCN(C2CCOCC2)CC1	12600 nM	–	–	94%	–	501 nM	0.6	71%	58%	71%	fold change (FC) (Rattus norvegicus [9]): 3; Activity (Rattus norvegicus [11]): Dose-dependent effect; Activity (Rattus norvegicus [14]): inactive; Activity (Rattus norvegicus [15]): inactive
Cc1ccc2[nH]c(=O)n(C3CCN(C4CCOCC4)CC3)c2c1	25100 nM	5.01 nM	631 nM	92%	3980 nM	631 nM	0.6	68%	72%	71%	half-life [17]: 2.6 h
O=c1[nH]c2ccccc2n1C1CCN(C2CCOCC2)CC1	–	–	–	101%	> 10000 nM	–	–	77%	–	88%	half-life [18]: 0.5 h; CLH (Liver microsomes): 0.5 mL/min/g; clearance [19]: 68 mL/min/kg; EC50 [20]: > 10000 nM
